Results of several laboratories.
Sample: plasma

The clearance of `Cc1nn2c(-c3c(C)nn(C)c3-c3ccc(C(F)(F)F)cc3)nc(CO)c2c(=O)[nH]1` is reported as 28 mL/min/kg (male Wistar rat; intravenous, 1 mg/kg).
`COc1ccc(C(C)=O)c(O)c1` gave a CL/F of 44.2 mL/min/kg (male Sprague-Dawley rat; oral, 100 mg/kg).
`CC[C@H](C)[C@H](NC(=O)[C@H](Cc1ccccc1)NC(=O)[C@H](CCC(=O)O)NC(=O)[C@H](CCCNC(=N)N)NC(=O)[C@H](C)NC(=O)[C@H](C)NC(=O)[C@H](CCC(N)=O)NC(=O)[C@H](CCC(=O)O)NC(=O)[C@H](CCC(=O)O)NC(=O)[C@H](CC(C)C)NC(=O)[C@H](Cc1ccc(O)cc1)NC(=O)[C@H](CO)NC(=O)[C@H](CO)NC(=O)[C@@H](NC(=O)[C@H](CC(=O)O)NC(=O)[C@H](CO)NC(=O)[C@@H](NC(=O)[C@H](Cc1ccccc1)NC(=O)[C@@H](NC(=O)CNC(=O)[C@H](CCC(=O)O)NC(=O)[C@H](C)NC(=O)CCc1c[nH]cn1)[C@@H](C)O)[C@@H](C)O)C(C)C)C(=O)N[C@@H](C)C(=O)N[C@@H](Cc1c[nH]c2ccccc12)C(=O)N[C@@H](CC(C)C)C(=O)N[C@H](C(=O)N[C@@H](CCCNC(=N)N)C(=O)NCC(=O)N[C@@H](CCCNC(=N)N)C(=O)N[C@@H](CCCCNC(=O)COCCOCCNC(=O)COCCOCCNC(=O)CC[C@H](NC(=O)CCCCCCCCCCCCCCCCC(=O)O)C(=O)O)C(=O)O)C(C)C` has a CL/F of 0.145 mL/min/kg (rat; subcutaneous, 20 nmol/kg).
`CCCC[C@@H]1NC(=O)[C@H](Cc2ccc(O)cc2)NC(=O)[C@@H]2CCCN2C(=O)[C@H](CC(=O)O)NC(=O)[C@H](C)NC(=O)[C@H](Cc2ccccc2)NC(=O)[C@@H]2CSCCC(=O)N3CN(CN(C3)C(=O)CCSC[C@@H](C(=O)N[C@@H](C)C(N)=O)NC1=O)C(=O)CCSC[C@H](NC(C)=O)C(=O)N[C@@H](CC(C)(C)C)C(=O)N1CCC[C@H]1C(=O)N[C@@H](CCC(=O)O)C(=O)N[C@H](CCCCNC(=O)CCc1cn(CCOCCOCCOCCOCCOCCOCCOCCOCCOCCOCCNC(=O)c3cc(C(=O)NCCOCCOCCOCCOCCOCCOCCOCCOCCOCCOCCn4cc(CCC(=O)NCCCC[C@H]5NC(=O)[C@H](CCC(=O)O)NC(=O)[C@@H]6CCCN6C(=O)[C@H](CC(C)(C)C)NC(=O)[C@@H](NC(C)=O)CSCCC(=O)N6CN7CN(C6)C(=O)CCSC[C@H](NC(=O)[C@H](Cc6ccc(O)cc6)NC(=O)[C@@H]6CCCN6C5=O)C(=O)N[C@@H](Cc5ccccc5)C(=O)N[C@@H](C)C(=O)N[C@@H](CC(=O)O)C(=O)N5CCC[C@H]5C(=O)N[C@@H](Cc5ccc(O)cc5)C(=O)N[C@@H](CCCC)C(=O)N[C@H](C(=O)N[C@@H](C)C(N)=O)CSCCC7=O)nn4)cc(C(=O)NCCOCCOCCOCCOCCOCCOCCOCCOCCOCCOCCn4cc(CCC(=O)N[C@H]5CSCCC(=O)N6CN7CN(C6)C(=O)CCSC[C@H](NC(=O)[C@@H](CC(=O)O)NC(=O)[C@H](Cc6cccc8ccccc68)NC(=O)[C@@H]6CCCN6C5=O)C(=O)N[C@@H](CCSC)C(=O)N[C@@H](CCCCNC(=N)N)C(=O)N[C@@H](CC(=O)O)C(=O)N[C@@H](Cc5c[nH]c6ccccc56)C(=O)N[C@@H](CO)C(=O)N[C@@H]([C@@H](C)O)C(=O)N5CCC[C@H]5C(=O)N5C[C@H](O)C[C@H]5C(=O)N[C@@H](Cc5c[nH]c6ccccc56)C(=O)N[C@H](C(N)=O)CSCCC7=O)nn4)c3)nn1)C(=O)N1CCC[C@H]1C(=O)N[C@@H](Cc1ccc(O)cc1)C(=O)N2` has a clearance of 9.2 mL/min/kg (rat; intravenous, 2 mg/kg).
For `O=C(Nc1cc(F)c(F)c(F)c1)c1ccc(F)c(S(=O)(=O)NCc2cccc(B(O)O)c2)c1`, the clearance was 137 mL/min/kg (male Sprague-Dawley rat; intravenous, 2 mg/kg).
The CL/F of `CCc1nc(C(N)=O)c(Nc2ccc(N3CCC(N4CCN(C)CC4)CC3)c(OC)c2)nc1NC1CCOCC1` is reported as 0.9 L/h (rat; oral, 10 mg/kg).
`C#Cc1cccc(Nc2ncnc3cc(OCCOC)c(OCCOC)cc23)c1` has a CL/F of 22 mL/min/kg (male Sprague-Dawley rat; oral, 12 mg/kg, single dose).
For `COc1ccc2c(Cc3ccccc3F)c3[n+](cc2c1OC)CCc1cc2c(cc1-3)OCO2.[Br-]`, the clearance was 672 mL/min/kg (rat; intravenous, 5 mg/kg).
`C=CC(=O)Nc1cc(Nc2nccc(Nc3cc(Cl)c(F)cc3C(C)(C)O)n2)c(OC)cc1N1CC[C@@H](N(C)C)C1` has a clearance of 30.8 mL/min/kg (Wistar rat; intravenous, 3 mg/kg).
For `N#Cc1ccc(Nc2nc(N)cc(Oc3c(F)cc(-c4ccc(C#N)cc4)cc3F)n2)cc1`, the clearance was 54.6 mL/min/kg (Sprague-Dawley rat; intravenous, 1 mg/kg).
For `Oc1c(Br)cc(Cl)c2cccnc12`, the CL/F was 31.7 mL/min/kg (Sprague-Dawley rat; subcutaneous, 10 mg/kg).
The clearance of `COCCOC(=O)C1=C(C)NC(C)=C(C(=O)OC(C)C)C1c1cccc([N+](=O)[O-])c1` (stereo not drawn) is reported as 0.025 mL/min/kg (male Sprague-Dawley rat; intravenous, 3 mg/kg).
